Test results as given in article PMC11293336 (Cell Reports Medicine, 2024).

How the values were obtained:
[1] = test system: patients with recurrent high-grade glioma; assay: Dose-limiting toxicities and adverse events of oral terameprocol, GATOR trial; type: in vivo, human
Procedure, shortened: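 Patients ≥18 y with recurrent supratentorial grade III–IV glioma took oral capsules once daily, days 1–5 every 28 days, fasted; an amended cohort took 6,000 mg/day with a meal within 30 min. 3+3 escalation over 1,200–6,000 mg/day. DLT window was the first 4 weeks: ANC <500/μL, platelets <25,000/μL, febrile neutropenia, hematologic toxicity preventing >80% of dose, grade 3–4 seizure/intracranial hemorrhage, grade 3 QTcF. AEs CTCAE-graded.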

dogs = assay: 28-day oral toxicity study in dogs; type: in vivo, Beagle Dog; settings: continuous 28-day schedule
[2] = IV 1,700 mg/day (MTD), 5 days/month; cited from earlier work
[3] = test system: recurrent high-grade gliomas; settings: IV; cited from earlier work
[4] = test system: refractory head and neck cancer; settings: intratumoral, three weekly doses at 10–15 mg/cm; cited from earlier work
[5] = test system: advanced refractory solid tumors; settings: intravenous; cited from earlier work
[6] = test system: advanced acute myeloid leukemia or myelodysplastic syndrome; settings: intravenous; cited from earlier work
[7] = related to terameprocol, all cycles, N = 19

In the case of `COc1ccc(C[C@@H](C)[C@@H](C)Cc2ccc(OC)c(OC)c2)cc1OC` [terameprocol, meso-tetra-O-methyl nordihydroguaiaretic acid], the DLT ([1]; dose expansion at DL2fasted 2,400 mg/day, three additional patients) is reported as “no additional DLTs”, the “Alanine aminotransferase increased, Grade 1” value [1, 7] is reported as 2 (10.5%) No. of patients (%) and the “Alanine aminotransferase increased, Total” value [1, 7] is reported as 2 (10.5%) No. of patients (%). The “Anemia, Grade 1” value [1, 7] was 4 (21.1%) No. of patients (%), the “Anemia, Total” value [1, 7] was 4 (21.1%) No. of patients (%) and the “Anorexia, Grade 1” value [1, 7] was 2 (10.5%) No. of patients (%). For the same compound, the “Anorexia, Grade 2” value [1, 7] was 1 (5.3%) No. of patients (%), the “Anorexia, Total” value [1, 7] was 3 (15.8%) No. of patients (%) and the “Arthralgia, Grade 1” value [1, 7] was 1 (5.3%) No. of patients (%). The “Arthralgia, Total” value [1, 7] was 1 (5.3%) No. of patients (%), the “Aspartate aminotransferase increased, Grade 1” value [1, 7] was 1 (5.3%) No. of patients (%) and the “Aspartate aminotransferase increased, Total” value [1, 7] was 1 (5.3%) No. of patients (%). For the same compound, the “Blood bilirubin increased, Grade 1” value [1, 7] was 1 (5.3%) No. of patients (%), the “Blood bilirubin increased, Total” value [1, 7] was 1 (5.3%) No. of patients (%) and the “Constipation, Grade 1” value [1, 7] was 1 (5.3%) No. of patients (%). The “Constipation, Total” value [1, 7] was 1 (5.3%) No. of patients (%), the “Diarrhea, Grade 1” value [1, 7] was 2 (10.5%) No. of patients (%) and the “Diarrhea, Total” value [1, 7] was 2 (10.5%) No. of patients (%). The “Electrocardiogram QT corrected interval prolonged, Grade 3” value [1, 7] was 1 (5.3%) No. of patients (%), the “Electrocardiogram QT corrected interval prolonged, Total” value [1, 7] was 1 (5.3%) No. of patients (%) and the “Fatigue, Grade 1” value [1, 7] was 2 (10.5%) No. of patients (%). The “Fatigue, Grade 2” value [1, 7] was 2 (10.5%) No. of patients (%), the “Fatigue, Total” value [1, 7] was 4 (21.1%) No. of patients (%) and the “Fever, Grade 1” value [1, 7] was 1 (5.3%) No. of patients (%). For the same compound, the “Fever, Total” value [1, 7] was 1 (5.3%) No. of patients (%), the “Gastrointestinal pain, Grade 1” value [1, 7] was 1 (5.3%) No. of patients (%) and the “Gastrointestinal pain, Total” value [1, 7] was 1 (5.3%) No. of patients (%). For the same compound, the “Hyperglycemia, Grade 1” value [1, 7] was 1(5.3%) No. of patients (%), the “Hyperglycemia, Total” value [1, 7] was 1 (5.3%) No. of patients (%) and the “Hyperkalemia, Grade 2” value [1, 7] was 1 (5.3%) No. of patients (%). The “Hyperkalemia, Total” value [1, 7] was 1 (5.3%) No. of patients (%), the “Hypernatremia, Grade 1” value [1, 7] was 1 (5.3%) No. of patients (%) and the “Hypernatremia, Total” value [1, 7] was 1 (5.3%) No. of patients (%). The “Hypertension, Grade 1” value [1, 7] was 1 (5.3%) No. of patients (%), the “Hypertension, Total” value [1, 7] was 1 (5.3%) No. of patients (%) and the “Hypocalcemia, Grade 1” value [1, 7] was 1 (5.3%) No. of patients (%). The “Hypocalcemia, Total” value [1, 7] was 1 (5.3%) No. of patients (%), the “Hypokalemia, Grade 1” value [1, 7] was 1 (5.3%) No. of patients (%) and the “Hypomagnesemia, Grade 1” value [1, 7] was 3 (15.8%) No. of patients (%). For the same compound, the “Hypomagnesemia, Grade 2” value [1, 7] was 1 (5.3%) No. of patients (%), the “Hypomagnesemia, Total” value [1, 7] was 4 (21.1%) No. of patients (%) and the “Hyponatremia, Grade 1” value [1, 7] was 3 (15.8%) No. of patients (%). The “Hyponatremia, Total” value [1, 7] was 3 (15.8%) No. of patients (%), the “Hypophosphatemia, Grade 1” value [1, 7] was 1 (5.3%) No. of patients (%) and the “Hypophosphatemia, Total” value [1, 7] was 1 (5.3%) No. of patients (%). The “Lymphocyte count decreased, Grade 2” value [1, 7] was 1 (5.3%) No. of patients (%), the “Lymphocyte count decreased, Grade 3” value [1, 7] was 1 (5.3%) No. of patients (%) and the “Lymphocyte count decreased, Total” value [1, 7] was 2 (10.5%) No. of patients (%). For the same compound, the “Mouth sores, Grade 1” value [1, 7] was 1 (5.3%) No. of patients (%), the “Mouth sores, Total” value [1, 7] was 1 (5.3%) No. of patients (%) and the “Muscle cramp, Grade 1” value [1, 7] was 1 (5.3%) No. of patients (%). The “Muscle cramp, Total” value [1, 7] was 1 (5.3%) No. of patients (%), the “Muscle weakness lower limb, Grade 1” value [1, 7] was 1 (5.3%) No. of patients (%) and the “Muscle weakness lower limb, Total” value [1, 7] was 1 (5.3%) No. of patients (%). For the same compound, the “Nausea, Grade 1” value [1, 7] was 3 (15.8%) No. of patients (%), the “Nausea, Total” value [1, 7] was 3 (15.8%) No. of patients (%) and the “Platelet count decreased, Grade 1” value [1, 7] was 1 (5.3%) No. of patients (%). For the same compound, the “Platelet count decreased, Total” value [1, 7] was 1 (5.3%) No. of patients (%), the “Rash, maculopapular, Grade 1” value [1, 7] was 1 (5.3%) No. of patients (%) and the “Rash, maculopapular, Total” value [1, 7] was 1 (5.3%) No. of patients (%). For the same compound, the “Vomiting, Grade 1” value [1, 7] was 2 (10.5%) No. of patients (%), the “Vomiting, Total” value [1, 7] was 2 (10.5%) No. of patients (%) and the “Weight loss, Grade 1” value [1, 7] was 1 (5.3%) No. of patients (%). For the same compound, the “Weight loss, Total” value [1, 7] was 1 (5.3%) No. of patients (%), the tolerability (dogs) was “well tolerated” and the “median AUC” value [2] was 31.3 μg∗h/mL. For the same compound, the objective responses [3] was “no objective responses”, the “total necrosis of the injection site, patients” value [4] was 2/3 and the “dose at which DLT was demonstrated” value [5] was 3,300 mg/day. For the same compound, the partial response [5] was 1/29, the stable disease [5] was 6/29 and the stable disease [6] was “five”.
